Test results from ChEMBL document CHEMBL1136653, “Discovery of a potent and selective agonist of the prostaglandin EP4 receptor” (Bioorg Med Chem Lett, 2003).

Legend:
[1] = target: Prostaglandin E2 receptor EP2 subtype (Homo sapiens, UniProt P43116); assay: Binding affinity towards EP2 receptor expressed in HEK293 ebna cells recombinantly expressing the corresponding human prostanoid cDNAs; format: cell-based
Procedure, shortened: (§1)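 Competition binding used membrane preparations, not intact cells, from HEK293ebna cells expressing each recombinant human prostanoid receptor cDNA.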

[2] = target: T1, Prostaglandin D2 receptor (Homo sapiens, UniProt Q13258); assay: Binding affinity towards DP receptor expressed in HEK293 ebna cells recombinantly expressing the corresponding human prostanoid cDNAs; format: cell-based; procedure, shortened: as §1
T1 sequence (Q13258 whole entry): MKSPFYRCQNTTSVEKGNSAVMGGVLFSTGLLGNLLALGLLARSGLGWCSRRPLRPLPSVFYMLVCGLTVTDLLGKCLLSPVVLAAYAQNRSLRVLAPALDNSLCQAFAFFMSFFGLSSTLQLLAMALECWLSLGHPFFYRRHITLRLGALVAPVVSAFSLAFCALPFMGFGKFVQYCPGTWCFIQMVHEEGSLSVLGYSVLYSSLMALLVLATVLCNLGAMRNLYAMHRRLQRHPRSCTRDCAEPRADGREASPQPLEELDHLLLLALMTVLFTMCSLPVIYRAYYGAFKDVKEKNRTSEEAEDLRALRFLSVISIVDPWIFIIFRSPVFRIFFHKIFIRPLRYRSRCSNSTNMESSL

[3] = target: T2, Prostaglandin E2 receptor EP3 subtype (Homo sapiens, UniProt P43115); assay: Binding affinity towards EP3 receptor expressed in HEK293 ebna cells recombinantly expressing the corresponding human prostanoid cDNAs; format: cell-based; procedure, shortened: as §1
T2 sequence (P43115 whole entry): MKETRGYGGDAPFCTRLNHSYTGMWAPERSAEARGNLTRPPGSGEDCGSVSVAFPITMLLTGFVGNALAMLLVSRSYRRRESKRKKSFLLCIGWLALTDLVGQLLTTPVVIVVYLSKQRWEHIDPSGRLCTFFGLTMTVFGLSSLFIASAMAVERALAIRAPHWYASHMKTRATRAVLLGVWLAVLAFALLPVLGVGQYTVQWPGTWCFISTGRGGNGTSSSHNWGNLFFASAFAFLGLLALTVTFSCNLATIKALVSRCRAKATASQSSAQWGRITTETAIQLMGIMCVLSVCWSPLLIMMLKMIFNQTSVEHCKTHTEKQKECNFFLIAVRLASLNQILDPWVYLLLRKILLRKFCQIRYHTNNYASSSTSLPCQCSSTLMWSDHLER

Thromboxane A2 receptor = target: T3, Thromboxane A2 receptor (Homo sapiens, UniProt P21731); assay: Binding affinity towards TP receptor expressed in HEK293 ebna cells recombinantly expressing the corresponding human prostanoid cDNAs; format: cell-based; procedure, shortened: as §1
T3 sequence (P21731 whole entry): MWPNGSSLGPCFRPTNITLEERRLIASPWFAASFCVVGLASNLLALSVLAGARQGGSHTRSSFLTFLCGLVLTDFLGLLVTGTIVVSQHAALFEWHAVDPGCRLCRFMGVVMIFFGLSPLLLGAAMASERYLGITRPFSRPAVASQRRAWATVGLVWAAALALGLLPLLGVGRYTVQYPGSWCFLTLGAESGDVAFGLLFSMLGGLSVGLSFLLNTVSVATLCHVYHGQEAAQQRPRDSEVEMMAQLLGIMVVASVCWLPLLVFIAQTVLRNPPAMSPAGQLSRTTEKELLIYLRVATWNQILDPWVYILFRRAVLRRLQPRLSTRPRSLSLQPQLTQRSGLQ

[4] = target: T4, Prostaglandin E2 receptor EP1 subtype (Homo sapiens, UniProt P34995); assay: Binding affinity towards EP1 receptor expressed in HEK293 ebna cells recombinantly expressing the corresponding human prostanoid cDNAs; format: cell-based; procedure, shortened: as §1
T4 sequence (P34995 whole entry): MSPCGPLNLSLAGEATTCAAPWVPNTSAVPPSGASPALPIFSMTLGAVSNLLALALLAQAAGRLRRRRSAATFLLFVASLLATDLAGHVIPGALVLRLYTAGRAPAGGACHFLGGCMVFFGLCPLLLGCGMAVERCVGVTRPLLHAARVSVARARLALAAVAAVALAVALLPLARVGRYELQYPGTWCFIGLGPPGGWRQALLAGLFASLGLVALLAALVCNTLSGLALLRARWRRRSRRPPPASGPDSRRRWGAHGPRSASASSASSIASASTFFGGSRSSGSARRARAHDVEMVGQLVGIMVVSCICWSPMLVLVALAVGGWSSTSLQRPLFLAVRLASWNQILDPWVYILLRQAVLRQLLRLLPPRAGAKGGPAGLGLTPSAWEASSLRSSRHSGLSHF

[5] = target: Prostaglandin F2-alpha receptor (Homo sapiens, UniProt P43088); assay: Binding affinity towards FP receptor expressed in HEK293 ebna cells recombinantly expressing the corresponding human prostanoid cDNAs; format: cell-based; procedure, shortened: as §1
Prostacyclin receptor = Prostacyclin receptor (Homo sapiens, UniProt P43119); assay: Binding affinity towards IP receptor expressed in HEK293 ebna cells recombinantly expressing the corresponding human prostanoid cDNAs; format: cell-based; procedure, shortened: as §1
[6] = target: T5, Prostaglandin E2 receptor EP4 subtype (Homo sapiens, UniProt P35408); assay: Binding affinity towards EP4 receptor expressed in HEK293 ebna cells recombinantly expressing the corresponding human prostanoid cDNAs; format: cell-based
[7] = Half-life after intravenous dose in rat; format: ADME, organism-based; conditions: in vivo
[8] = target: T5, Prostaglandin E2 receptor EP4 subtype; assay: EP4 agonist potency utilizing a stable clone of pSV40-EP4 transfected into HEK293 cells expressing EP4 receptor; format: functional, cell-based
Procedure, shortened: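 A HEK293 stable clone carried pSV40-EP4 at about 50 fmol/mg receptor. Whole-cell cAMP assay: 1×10⁵ cells per sample were suspended in 0.2 mL HBSS with 2 mM IBMX. Compound or PGE₂ was given in DMSO at a constant final 1.8% (v/v). Incubation ran 10 min at 37 °C and was stopped by 3 min in boiling water. cAMP was read by [¹²⁵I]cAMP scintillation proximity assay.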

[9] = target: T5, Prostaglandin E2 receptor EP4 subtype; assay: Inhibitory activity against human EP4 receptor expressed in HEK293 ebna cells; format: cell-based

Sequence of Prostaglandin E2 receptor EP2 subtype (P43116 whole entry): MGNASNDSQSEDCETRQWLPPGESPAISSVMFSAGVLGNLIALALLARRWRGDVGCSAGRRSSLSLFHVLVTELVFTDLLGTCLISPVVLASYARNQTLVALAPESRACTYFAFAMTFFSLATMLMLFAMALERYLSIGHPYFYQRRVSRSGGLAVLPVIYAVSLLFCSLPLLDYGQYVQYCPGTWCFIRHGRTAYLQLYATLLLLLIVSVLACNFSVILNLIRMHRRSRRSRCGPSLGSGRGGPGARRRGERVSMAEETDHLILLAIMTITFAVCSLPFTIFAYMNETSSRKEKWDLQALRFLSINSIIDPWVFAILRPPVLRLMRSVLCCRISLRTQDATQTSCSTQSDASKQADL
T5 sequence (P35408 whole entry): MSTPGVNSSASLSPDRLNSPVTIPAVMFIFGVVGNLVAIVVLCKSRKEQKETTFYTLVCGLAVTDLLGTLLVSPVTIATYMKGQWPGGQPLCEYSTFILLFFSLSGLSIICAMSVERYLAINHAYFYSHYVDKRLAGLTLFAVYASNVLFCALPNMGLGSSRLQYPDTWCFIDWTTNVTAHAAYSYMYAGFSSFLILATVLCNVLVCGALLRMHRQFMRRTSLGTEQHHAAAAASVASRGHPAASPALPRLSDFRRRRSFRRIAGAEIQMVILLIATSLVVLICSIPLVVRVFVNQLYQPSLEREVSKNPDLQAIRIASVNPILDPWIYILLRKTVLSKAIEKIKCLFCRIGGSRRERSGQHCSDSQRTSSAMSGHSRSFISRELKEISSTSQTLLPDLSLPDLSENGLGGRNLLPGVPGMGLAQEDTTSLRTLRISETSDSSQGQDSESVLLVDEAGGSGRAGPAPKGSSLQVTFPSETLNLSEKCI
Sequence of Prostacyclin receptor (P43119 whole entry): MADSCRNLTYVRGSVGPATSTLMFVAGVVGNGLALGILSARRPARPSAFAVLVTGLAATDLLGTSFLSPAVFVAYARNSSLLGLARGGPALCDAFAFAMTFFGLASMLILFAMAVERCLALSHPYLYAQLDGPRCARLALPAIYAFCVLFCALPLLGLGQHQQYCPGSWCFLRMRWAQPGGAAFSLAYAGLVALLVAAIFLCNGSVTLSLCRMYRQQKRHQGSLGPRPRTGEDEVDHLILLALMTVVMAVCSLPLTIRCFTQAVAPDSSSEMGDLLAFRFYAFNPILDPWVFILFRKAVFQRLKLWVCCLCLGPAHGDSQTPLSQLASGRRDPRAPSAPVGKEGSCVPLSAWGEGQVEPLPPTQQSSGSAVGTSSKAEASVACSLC
Sequence of Prostaglandin F2-alpha receptor (P43088 whole entry): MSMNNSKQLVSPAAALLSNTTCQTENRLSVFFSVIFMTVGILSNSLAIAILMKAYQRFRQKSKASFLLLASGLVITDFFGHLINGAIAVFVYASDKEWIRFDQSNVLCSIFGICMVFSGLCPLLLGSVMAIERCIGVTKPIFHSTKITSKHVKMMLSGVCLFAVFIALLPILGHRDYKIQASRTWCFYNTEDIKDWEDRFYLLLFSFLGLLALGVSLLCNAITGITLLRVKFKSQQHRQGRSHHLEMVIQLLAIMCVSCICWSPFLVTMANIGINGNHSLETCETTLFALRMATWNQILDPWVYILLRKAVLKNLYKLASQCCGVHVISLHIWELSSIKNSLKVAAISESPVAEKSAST

Ki [1] [µM] | Ki [2] [µM] | Ki [3] [µM] | Ki (Thromboxane A2 receptor) [µM] | Ki [4] [µM] | Ki [5] [µM] | Ki (Prostacyclin receptor) [µM] | Ki [6] [µM] | half-life [7] [min] | EC50 [8] [µM] | IC50 [9] [µM] | Structure (SMILES)
> 13 | > 13 | > 13 | > 13 | > 13 | > 13 | > 13 | 3.5 | – | – | – | O=C(O)CCCCCCN1C(=O)CC[C@@H]1/C=C/C(O)C1CCCCC1 (some centres not stated)
> 13 | > 13 | > 13 | > 13 | > 13 | > 13 | > 13 | 0.23 | – | – | – | O=C1CC[C@H](/C=C/[C@H](O)Cc2ccccc2)N1CCCCCCc1nnn[nH]1
> 13 | > 13 | > 13 | > 13 | > 13 | > 13 | > 13 | 0.0025 | – | – | – | O=C1CC[C@H](/C=C/[C@@H](O)Cc2ccccc2)N1CCCCCCc1nnn[nH]1.O=C1CC[C@H](/C=C/[C@H](O)Cc2ccccc2)N1CCCCCCc1nnn[nH]1
4.05 | > 13 | 0.7 | > 13 | > 13 | > 13 | > 13 | 0.028 | – | – | – | CCCCCC(O)CC[C@H]1CCC(=O)N1CCCCCCC(=O)O (some centres not stated)
3.61 | > 13 | 2.32 | > 13 | > 13 | > 13 | > 13 | 1.11 | – | – | – | CCCCCC(O)CC[C@@H]1CCC(=O)N1CCCCCCC(=O)O (some centres not stated)
> 13 | > 13 | 1.22 | > 13 | > 13 | > 13 | > 13 | 1.41 | – | – | – | CCCCCC(O)/C=C/[C@@H]1CCC(=O)N1CCCCCCC(=O)O (some centres not stated)
> 13 | > 13 | 10.6 | > 13 | > 13 | > 13 | > 13 | 0.062 | – | – | – | CC(C)(c1ccccc1)C(O)/C=C/[C@H]1CCC(=O)N1CCCCCCC(=O)O (some centres not stated)
> 13 | > 13 | 2.01 | > 13 | > 13 | > 13 | > 13 | 0.102 | – | – | – | O=C(O)CCCCCCN1C(=O)CC[C@@H]1/C=C/C(O)CCc1ccccc1 (some centres not stated)
> 13 | > 13 | > 13 | > 13 | > 13 | > 13 | > 13 | 2.1 | – | – | – | CC(O)(/C=C/[C@H]1CCC(=O)N1CCCCCCC(=O)O)Cc1ccccc1 (some centres not stated)
> 13 | > 13 | 3.34 | > 13 | > 13 | > 13 | > 13 | 0.012 | – | – | – | O=C(O)CCCCCCN1C(=O)CC[C@@H]1/C=C/C(O)C1(c2ccccc2)CC1 (some centres not stated)
> 13 | > 13 | > 13 | > 13 | > 13 | > 13 | > 13 | – | < 20 | – | – | O=C(O)CCCCCCN1C(=O)CC[C@@H]1/C=C/C(O)Cc1ccccc1 (some centres not stated)
> 13 | > 13 | > 13 | > 13 | > 13 | > 13 | > 13 | 0.443 | – | – | – | COC(=O)CSCCCCN1C(=O)CC[C@@H]1/C=C/C(O)Cc1ccccc1 (some centres not stated)
> 13 | > 13 | > 13 | > 13 | > 13 | > 13 | > 13 | 0.013 | – | – | – | O=C(O)CSCCCCN1C(=O)CC[C@@H]1/C=C/C(O)Cc1ccccc1 (some centres not stated)
> 13 | > 13 | > 13 | > 13 | > 13 | > 13 | > 13 | 0.0036 | – | – | – | COCc1cccc(CC(O)/C=C/[C@H]2CCC(=O)N2CCCCCCC(=O)O)c1 (some centres not stated)
3 | > 13 | 2 | > 13 | > 13 | > 13 | > 13 | 0.035 | – | – | – | CCCCCC(O)CCC1CCC(=O)N1CCCCCCC(=O)O (configuration not stated)
6.68 | > 13 | 0.419 | > 13 | > 13 | > 13 | > 13 | 0.006 | – | – | – | CCCCCC(O)/C=C/[C@H]1CCC(=O)N1CCCCCCC(=O)O (some centres not stated)
> 13 | > 13 | > 13 | > 13 | > 13 | > 13 | > 13 | 0.0012 | – | 0.0025 | 0.0014 | O=C1CC[C@H](/C=C/[C@@H](O)Cc2ccccc2)N1CCCCCCc1nnn[nH]1
> 13 | > 13 | > 13 | > 13 | > 13 | > 13 | > 13 | 0.066 | – | – | – | O=C1CC[C@H](/C=C/C(O)Cc2ccccc2)N1CCCCSCc1nn[nH]n1 (some centres not stated)
> 13 | > 13 | > 13 | > 13 | > 13 | > 13 | > 13 | 0.14 | – | – | – | O=C(O)CCSCCCCN1C(=O)CC[C@@H]1/C=C/C(O)Cc1ccccc1 (some centres not stated)
> 13 | > 13 | > 13 | > 13 | > 13 | > 13 | > 13 | 0.243 | – | – | – | O=C1CC[C@H](/C=C/C(O)Cc2ccccc2)N1CCCCSc1nnn[nH]1 (some centres not stated)
